ChEMBL document CHEMBL1212775, “A novel class of meso-tetrakis-porphyrin derivatives exhibits potent activities against hepatitis C virus genotype 1b replicons in vitro” (Antimicrob Agents Chemother, 2010)
pEC50, pIC50, pKd: −log10 of the molar value. The source made the active and inactive calls. The calls are words filed in the database; no cut-off is given here.

What was measured:
[1] = tested on: Hepatitis C virus; assay: Antiviral activity against Hepatitis C virus genotype 1b Con1 infected in human Huh-luc/neo-ET replicon cells assessed as reduction in viral RNA level after 48 hrs by RT-PCR; format: functional, organism-based, Hepacivirus hominis
Method in brief: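 Cells seeded at 1 × 10^5 per well and treated with DMSO or compound up to 250 nM for 24, 48 or 72 h. Total RNA diluted to 50 ng/μl. Replicon RNA (5′ UTR) measured in triplicate by one-step qRT-PCR, normalized to β-actin mRNA, and expressed as percent of mock control. Three independent repeats.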

[2] = tested on: Hepatitis C virus; assay: Antiviral activity against blasticidin resistant Hepatitis C virus genotype 1b Con1 replicon infected in human HuH7 cells assessed as reduction in viral RNA level by RT-PCR; format: functional, organism-based, Hepacivirus hominis; details: Con1, Huh-7
[3] = tested on: Hepatitis C virus; assay: Antiviral activity against Hepatitis C virus genotype 1b Con1 infected in human Huh-luc/neo-ET replicon cells assessed as reduction of replicon luciferase signal after 72 hrs by luciferase reporter assay in presence of 20% fetal bovine serum; format: functional, organism-based, Hepacivirus hominis
Method in brief: (§1)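 Huh-luc/neo-ET cells without G418, incubated with serially diluted compounds in medium containing 5%, 10%, 20% or 40% (vol/vol) FBS. Firefly luciferase read after 72 h. EC50 from dose-effect curves. The 0% value is a theoretical EC50 extrapolated from the plot of EC50 versus serum level. Means ± SD of three independent experiments.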

[4] = tested on: CCRF-CEM; assay: Mitochondrial DNA toxicity in human CEM cells; format: cell-based
Method in brief: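 CEM cell lysates slot-blotted and hybridized with an mtDNA-specific probe, then reprobed with an Alu probe as internal control. Bands quantified by autoradiography and densitometry.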

[5] = tested on: Hepatitis C virus; assay: Antiviral activity against Hepatitis C virus genotype 1b Con1 infected in human Huh-luc/neo-ET replicon cells assessed as inhibition of viral rebound dosed at 1 uM incubated for 9 days followed by compound removal and reintroduction of 250 ug/ml G418 measured after 15 days post compound withdrawal; format: functional, organism-based; details: Hepacivirus hominis
Method in brief: (§2)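 In a separate run, Huh-luc/neo-ET replicon cells were treated for 9 days without G418. Drug was then withdrawn and cells were kept for a 15-day rebound period under G418 selection. Surviving cells were scored as the fraction of the population that outlasted selection.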

[6] = Cytotoxicity against human HuH7 cells by luminescence based cell viability assay; parameters: species or system Huh-7
Method in brief: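 Exponentially growing Huh-7 cells seeded at 1 × 10^4 per well and incubated with compounds for 3 days. Viability read by CellTiter-Glo luminescence, used for dark compounds that interfere with methylene blue absorbance at 595 nm. CC50 derived.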

[7] = tested on: Hepatitis C virus; assay: Antiviral activity against Hepatitis C virus genotype 1b Con1 infected in human Huh-luc/neo-ET replicon cells assessed as viral replicon survival dosed at 100 nM incubated for 12 days followed by compound removal and reintroduction of 250 ug/ml G418 measured after 12 days post compound withdrawal; format: functional, Hepacivirus hominis
Method in brief: (§3)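 Huh-luc/neo-ET cells were seeded at 2 × 10^5 per well and kept without G418 for 12 days with DMSO or up to 1 μM drug. Cells were split every 3 days, with medium and drug renewed. Drug was then removed and 250 μg/ml G418 added for 12 more days, sampling at confluence. HCV 5′UTR RNA was measured by one-step qRT-PCR, normalised to β-actin and expressed relative to mock. Viability was read by CellTiter-Glo as % of mock.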

[8] = tested on: Hepatitis C virus; assay: Antiviral activity against Hepatitis C virus genotype 1b Con1 infected in human Huh-luc/neo-ET replicon cells assessed as viral replicon survival dosed at 300 nM incubated for 9 days followed by compound removal and reintroduction of 250 ug/ml G418 measured after 15 days post compound withdrawal; format: functional, Hepacivirus hominis; method in brief: as §2
[9] = tested on: Hepatitis C virus; assay: Antiviral activity against Hepatitis C virus genotype 1b Con1 infected in human Huh-luc/neo-ET replicon cells assessed as inhibition of viral rebound dosed at 300 nM incubated for 12 days followed by compound removal and reintroduction of 250 ug/ml G418 measured after 9 days post compound withdrawal; format: functional, organism-based; details: Hepacivirus hominis; method in brief: as §3
[10] = tested on: Hepatitis C virus; assay: Antiviral activity against Hepatitis C virus genotype 2a JFH1 infected in human YSGR-JFH replicon cells assessed as inhibition of virus RNA level after 72 hrs by quantitative RT-PCR; format: functional, organism-based, Hepacivirus hominis; details: subtype 2a JFH1, 72 h
Method in brief: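 YSGR-JFH genotype 2a subgenomic replicon cells (maintained with 400 μg/ml G418), 1 × 10^5 per well, incubated with DMSO, serially varied compound, or IFN-α-2a for 72 h. HCV RNA by qRT-PCR normalized to β-actin, as percent of mock-treated control. Mean ± SD of three independent experiments.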

[11] = tested on: Hepatitis C virus; assay: Antiviral activity against Hepatitis C virus genotype 1b Con1 infected in human Huh-luc/neo-ET replicon cells assessed as inhibition of viral RNA level dosed at >300 nM incubated for 12 days measured after 12 days of exposure relative to untreated control
[12] = tested on: Hepatitis C virus; assay: Antiviral activity against Hepatitis C virus genotype 1b Con1 infected in human Huh-luc/neo-ET replicon cells assessed as inhibition of viral rebound dosed at 300 nM incubated for 9 days followed by compound removal and reintroduction of 250 ug/ml G418 measured after 15 days post compound withdrawal; format: functional, organism-based; details: Hepacivirus hominis; method in brief: as §2
[13] = tested on: Hepatitis C virus; assay: Antiviral activity against Hepatitis C virus genotype 1b Con1 infected in human Huh-luc/neo-ET replicon cells assessed as inhibition of viral rebound dosed at 1 uM incubated for 12 days followed by compound removal and reintroduction of 250 ug/ml G418 measured after 9 days post compound withdrawal; format: functional, organism-based; details: Hepacivirus hominis; method in brief: as §3
[14] = tested on: Hepatitis C virus; assay: Antiviral activity against Hepatitis C virus genotype 1b Con1 infected in human Huh-luc/neo-ET replicon cells assessed as reduction of replicon luciferase signal after 72 hrs by luciferase reporter assay in presence of 0% fetal bovine serum; format: functional, organism-based, Hepacivirus hominis; method in brief: as §1
[15] = tested on: Hepatitis C virus; assay: Antiviral activity against Hepatitis C virus genotype 1b Con1 infected in human Huh-luc/neo-ET replicon cells assessed as viral replicon survival dosed at 50 nM incubated for 12 days followed by compound removal and reintroduction of 250 ug/ml G418 measured after 6 days post compound withdrawal; format: functional, Hepacivirus hominis; method in brief: as §3
[16] = tested on: Hepatitis C virus; assay: Antiviral activity against Hepatitis C virus genotype 1b Con1 infected in human Huh-luc/neo-ET replicon cells assessed as reduction of virus-induced cytopathic effect after 72 hrs by luciferase reporter assay; format: functional, organism-based, Hepacivirus hominis
Method in brief: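 Replicon cells grown without G418, seeded at 5 × 10^3 per well, treated next day in duplicate with serial dilutions (DMSO control) at 37°C for 72 h. After a PBS wash, cells lysed in ice-cold passive lysis reagent and firefly luciferase RLU read as percent of compound-free control. EC50 by nonlinear regression of the dose-effect curve.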

[17] = tested on: MT2; assay: Cytotoxicity against human MT2 cells after 5 days by colorimetry; format: cell-based; details: MT2, 120 h
Method in brief: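 Uninfected MT-2 cells coincubated with compounds for 5 days. Cytotoxicity by colorimetric quantitation.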

[18] = tested on: Hepatitis C virus; assay: Antiviral activity against Hepatitis C virus genotype 1b Con1 infected in human Huh-luc/neo-ET replicon cells assessed as reduction of replicon luciferase signal after 72 hrs by luciferase reporter assay in presence of 40% fetal bovine serum; format: functional, organism-based, Hepacivirus hominis; method in brief: as §1
[19] = biological target: Cytochrome c (Homo sapiens, UniProt P99999); assay: Binding affinity to Cytochrome C
[20] = tested on: Hepatitis C virus; assay: Antiviral activity against Hepatitis C virus genotype 1b Con1 infected in human Huh-luc/neo-ET replicon cells assessed as viral replicon survival dosed at 50 nM incubated for 12 days followed by compound removal and reintroduction of 250 ug/ml G418 measured after 12 days post compound withdrawal; format: functional, Hepacivirus hominis; method in brief: as §3

Cytochrome c, sequence (P99999 whole entry): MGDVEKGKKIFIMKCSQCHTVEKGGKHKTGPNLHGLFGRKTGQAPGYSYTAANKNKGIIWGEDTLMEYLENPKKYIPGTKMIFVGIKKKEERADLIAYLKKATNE

With O=C(O)c1cc(C(=O)O)cc(-c2ccc(-c3c4nc(c(-c5ccc(-c6cc(C(=O)O)cc(C(=O)O)c6)cc5)c5ccc([nH]5)c(-c5ccc(-c6cc(C(=O)O)cc(C(=O)O)c6)cc5)c5ccc([nH]5)c(-c5ccc(-c6cc(C(=O)O)cc(C(=O)O)c6)cc5)c5nc3C=C5)C=C4)cc2)c1 the pEC50 [1] was 7.44, the inhibition ([1]; Hepacivirus hominis) was “Dose-dependent effect” and the pEC50 [2] was 7.85. The pEC50 [3] was 7.41, the pIC50 [4] was less than 4.30 and the inhibition [5] was “Active”. It also gave a CC50 [6] greater than 50000 nM, a Survival [7] of 0.007% and a Survival [8] of 0.4%. The inhibition [9] was “Active”, the pEC50 [10] was 5.86 and the “fold change (FC)” value [11] was 4.5. The inhibition [12] was “Active”, the inhibition [13] was “Active” and the pEC50 [14] was 8.19. For the same compound, the Survival [15] was 8.5%, the pEC50 [16] was 7.75 and the inhibition ([16]; Hepacivirus hominis) was “Dose-dependent effect”. For the same compound, the CC50 [17] was 18000 nM, the pEC50 [18] was 7.16 and the pKd [19] was 5.82. For the same compound, the Survival [20] was 13.1%.
